Shown are actives, neighbours in structure and some others; about 3.2% of the full set was active somewhere.
LEDGF integ inh = blocks HIV-1 LEDGF/p75-dependent DNA integration; TR-FRET IN-LEDGF/p75 DNA integration, Eu/Cy5; inhibition, % at 3.7 µM; 370,000 tested, 0.64% active; AID 743269;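 active = inhibition above the screen-wide mean plus 3 SD, cut at about 13% in these data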;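 also: signal is the Cy5 over europium emission ratio at 671 and 618 nm; 0% = plate median of compound wells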
mABHD4 FP = inhibits mouse alpha/beta hydrolase domain 4; Q8VD66; purified mABHD4, FP-Rh probe fluorescence polarization; inhibition, % at 8.92 µM; 370,000 tested, 0.54% active; AID 720543;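 active = inhibition exceeding the mean over every tested compound plus 3 SD, cut at about 30% in these data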;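 also: 0% = plate median of compound wells and 100% = S159A mutant with DMSO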
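Test system: mABHD4 protein | Buffer or medium: HEPES pH 7.0 buffer, 150 mM NaCl, 0.01% Pluronic F-127 | Probe or stimulus: FP-Rh fluorescent activity-based probe, added after compound pre-incubation | Timing: Pre-incubation 45 min, probe exposure 60 min, at 25 °C | Technique: Fluorescence polarization, excitation 525 nm, emission 598 nm, BODIPY TMR filters | Repeats: Single well per compound (singlicate)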
HTRA1 inh = blocks human HTRA1 serine peptidase | Q92743 | recombinant HTRA1, FP-rhodamine activity-based probe, fluorescence polarization | inhibition, % at 5.96 µM | 340,000 tested, 0.5% active | AID 504803; in the data active = inhibition above about 36%;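 also: 0% = enzyme with DMSO and 100% = wells lacking enzyme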
Target sequence (Q92743 whole entry, looked up): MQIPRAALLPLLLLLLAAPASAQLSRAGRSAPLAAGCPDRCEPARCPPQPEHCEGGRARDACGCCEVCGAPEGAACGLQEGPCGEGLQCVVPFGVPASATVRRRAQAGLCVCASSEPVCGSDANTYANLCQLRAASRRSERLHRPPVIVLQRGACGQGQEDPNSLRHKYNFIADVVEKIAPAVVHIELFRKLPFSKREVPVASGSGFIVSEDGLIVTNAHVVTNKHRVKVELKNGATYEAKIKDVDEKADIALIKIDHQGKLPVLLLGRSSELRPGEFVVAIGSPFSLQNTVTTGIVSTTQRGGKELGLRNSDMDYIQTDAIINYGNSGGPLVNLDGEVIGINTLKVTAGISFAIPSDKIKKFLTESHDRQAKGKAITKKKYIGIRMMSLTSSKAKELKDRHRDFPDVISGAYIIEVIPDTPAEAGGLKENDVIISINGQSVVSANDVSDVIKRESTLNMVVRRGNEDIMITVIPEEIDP
DAGLB inhibitor = blocks human DAGLB lipase activity; 340,000 tested, 0.059% active; HEK293T DAGLB membrane lysate, EnzChek fluorogenic substrate; inhibition, % at 5.17 µM; AID 504411; in the data active = inhibition above about 34%;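 also: 0% = enzyme with vehicle and 100% = wells lacking enzyme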
PRMT1 inh = PRMT1 (human) inhibition, primary screen. Q99873. recombinant PRMT1, activity-based probe fluorescence polarization. inhibition, % at 2.79 µM. 370,000 tested, 1.3% active;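 active = inhibition above about 21% made by adding two undisclosed values, limit read from the data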
rCAG binder = molecules binding r(CAG) RNA repeats | 370,000 tested, 1.3% active | r(CAG) RNA repeat, TO-PRO-1 dye displacement fluorescence | inhibition, % at 3 µM;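 active = inhibition above the plate cutoff, the mean of all test compounds on that plate plus 3 SD, cut at about 35% in these data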;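 also: 0% = DMSO alone and 100% = 100 µM mitoxantrone as full dye displacement; higher means more dye released from RNA so lower well fluorescence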
ABHD4 confirm = confirmation of mouse ABHD4 inhibitors; 1,800 tested, 55% active; shares compounds with mABHD4 FP; inhibition, % at 8.92 µM; purified mABHD4, FP-Rh probe fluorescence polarization;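 active = mean inhibition across replicates above the hit cutoff set in the primary screen, cut at about 30% in these data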;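 also: 0% = wild-type ABHD4 with DMSO and 100% = catalytically dead S159A mutant with DMSO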
IN multimer act = HIV-1 integrase multimerization activation, counter-screen; shares compounds with LEDGF integ inh; 2,000 tested, 17% active; TR-FRET HIV-1 integrase multimerization, biochemical; activation, % at 7.7 µM; in the data active = activation above about 8.9%
TR-FRET interf = TR-FRET optical interference, LEDGF/p75 integration counter-screen; TR-FRET optical interference counterscreen, HIV-1 IN multimerization; inhibition, % at 7.7 µM; 2,000 tested, under 10 active; shares compounds with LEDGF integ inh; AID 1053135;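 active = inhibition above the mean over all tested compounds plus 3 SD, which no compound reached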;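 also: 0% = integrase with antibodies and DMSO and 100% = antibodies without integrase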
LEDGF integ conf = LEDGF/p75-dependent HIV-1 integration inhibition, confirmation | shares compounds with LEDGF integ inh | TR-FRET LEDGF/p75-dependent HIV-1 integration, biochemical | inhibition, % at 3.7 µM | 2,000 tested, 36% active | AID 1053136; in the data active = inhibition above about 14%
* hit, by the source's call; . = no result shown.

SMILES	LEDGF integ inh	mABHD4 FP	HTRA1 inh	DAGLB inhibitor	PRMT1 inh	rCAG binder	IN multimer act	TR-FRET interf	LEDGF integ conf	others
O=C1NC(=NCc2ccccc2)S/C1=C\c1ccccc1	-1	9	-7	-6	-1	7	.	.	.
CCc1nnc(N/N=C/c2c(Cl)cccc2Cl)n1N	49*	4	4	-1	-2	-1	-4	14	13
Cc1ccc(NC(=O)N2CCC(c3ccccc3)C2)cc1C (configuration not stated)	-1	-4	-8	-9	-1	-5	.	.	.
Cc1[nH][nH]c(=O)c1C(c1c(C)[nH][nH]c1=O)c1cn(Cc2ccccc2Cl)c2ccccc12	20*	10	12	7	7	17	-3	9	13
CN1C2CCC1/C(=C/c1cccn1C)C(=O)/C2=C\c1cccn1C	14*	1	-46	-37	10	-32	0	0	-3
C[C@H](CO)N1C[C@H](C)[C@H](CN(C)C(=O)Nc2ccc3c(c2)OCO3)OCc2cnnn2CCCC1=O	2	3	.	.	1	6	.	.	.
Nc1ccc(Br)c2cccnc12	54*	40*	20	2	6	5	1	-4	53*	ABHD4 confirm=16
O=C(N/N=C/c1ccc2ncccc2c1)c1cc(-c2cccs2)nc2ccccc12	23*	-6	-19	-10	0	5	0	-1	-2
O=C(CC1CCCC1)N[C@@H](Cc1cccnc1)C(=O)N1CCC[C@H]1C(=O)NC1CCCC1	3	-4	.	.	-3	3	.	.	.
CC(=O)c1ccc(-c2cnc3c(NC=O)cc(-c4cnn(C)c4)cn23)cc1	24*	5	.	.	7	10	-1	7	4
COCCn1c(SCC(=O)Nc2ccccc2OC)nnc1-c1ccco1	7	-8	0	2	-1	4	.	.	.
CC1=NN(c2ccccc2)C(=O)C1C=Nc1ccc(N(C)C)cc1 (configuration not stated)	60*	39*	.	.	29*	9	6	-28	9	ABHD4 confirm=2
CCCCC(=O)Nc1nc(C)c(-c2csc(Nc3ccccc3OC)n2)s1	4	-11	0	1	17	21	.	.	.
O=C(CCNC(=O)c1ccco1)Nc1ccccc1	-2	0	5	-1	1	2	.	.	.
CCN(CC)C(=O)[C@H]1C[C@H](CC(=O)NCCCN(C)C)C(=O)N2CCc3c([nH]c4cc(-c5ccco5)ccc34)[C@]12C	3	7	6	0	1	6	.	.	.
CC(C(=O)N(C)C1CCS(=O)(=O)C1)N1C(=O)/C(=C/c2ccco2)SC1=S (configuration not stated)	30*	13	3	2	24*	22	2	-8	15*
O=C(NC(=S)Nc1cccc([N+](=O)[O-])c1)C1CCCC1	88*	3	-14	-4	4	3	-2	12	4
Cc1cc(NC2=CC(=O)C(=O)c3ccccc32)no1	16*	22	11	0	-1	3	5	-16	52*
CCCN1C2=NCCN2c2ccccc21	-1	-1	8	-1	-3	-2	.	.	.
O=C(O)C(c1ccccc1)N1C(=O)/C(=C/c2cccs2)SC1=S (configuration not stated)	5	5	3	-1	17	7	.	.	.
O=P(O)(O)COc1ccccc1P(=O)(c1ccccc1)c1ccccc1	19*	-2	-1	-1	1	0	-2	13	0
CCOc1ccc(N=Cc2ccc([N+](=O)[O-])cc2)c(O)c1	20*	35*	31	3	22*	12	11*	-38	-3
CN(C)/C=C/c1oc2ccc(O)cc2c1[N+](=O)[O-]	18*	32*	4	23	14	11	19*	-96	7	ABHD4 confirm=5
